Experimental data as given in ChEMBL document CHEMBL4028918, “7-Phenoxy-Substituted 3,4-Dihydro-2H-1,2,4-benzothiadiazine 1,1-Dioxides as Positive Allosteric Modulators of α-Amino-3-hydroxy-5-methyl-4-isoxazolepropionic Acid (AMPA) Receptors with Nanomolar Potency” (J Med Chem, 2018).
Activity calls are given as the source filed them. The rule behind the calls is not given here.

Tests used:
Glutamate receptor 2 = Glutamate receptor 2 (Homo sapiens, UniProt P42262); test: Positive allosteric modulation of GluA2 (Q) flop isoform (unknown origin) expressed in HEK293 cells assessed as potentiation of glutamate-evoked calcium flux by fluo-4/AM dye-based fluorescence assay; assay type: cell-based
Sequence of Glutamate receptor 2 (P42262 whole entry, the tested form may be a part, canonical isoform): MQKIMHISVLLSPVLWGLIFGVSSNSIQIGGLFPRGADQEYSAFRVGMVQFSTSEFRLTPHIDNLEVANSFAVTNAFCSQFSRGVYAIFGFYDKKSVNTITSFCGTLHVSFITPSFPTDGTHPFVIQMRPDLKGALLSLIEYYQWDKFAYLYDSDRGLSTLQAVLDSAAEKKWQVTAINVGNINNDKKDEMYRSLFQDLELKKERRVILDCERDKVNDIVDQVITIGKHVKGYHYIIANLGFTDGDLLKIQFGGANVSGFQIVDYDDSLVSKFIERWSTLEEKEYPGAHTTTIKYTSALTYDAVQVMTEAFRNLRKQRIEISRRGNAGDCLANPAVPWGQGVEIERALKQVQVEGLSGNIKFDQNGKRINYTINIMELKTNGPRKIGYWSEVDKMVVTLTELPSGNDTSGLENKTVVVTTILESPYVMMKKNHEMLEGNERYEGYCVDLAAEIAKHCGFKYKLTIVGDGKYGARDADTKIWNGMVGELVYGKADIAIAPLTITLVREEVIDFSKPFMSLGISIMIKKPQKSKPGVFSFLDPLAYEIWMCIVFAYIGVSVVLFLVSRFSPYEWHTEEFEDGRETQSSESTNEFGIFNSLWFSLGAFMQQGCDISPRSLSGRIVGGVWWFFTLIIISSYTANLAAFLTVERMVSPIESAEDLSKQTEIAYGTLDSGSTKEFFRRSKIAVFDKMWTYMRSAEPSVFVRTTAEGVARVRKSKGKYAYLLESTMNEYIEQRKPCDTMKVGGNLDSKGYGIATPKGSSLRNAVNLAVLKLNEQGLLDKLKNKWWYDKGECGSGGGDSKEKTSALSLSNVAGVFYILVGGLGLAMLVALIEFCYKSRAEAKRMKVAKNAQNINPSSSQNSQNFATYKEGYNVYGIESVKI

Rattus norvegicus [1] = organism: Rattus norvegicus; test: Induction of dimerization of rat N-terminal His-tagged GluA2-LBD-N775S mutant expressed in Escherichia coli Origami B (DE3) assessed as intrinsic binding constant by small-angle X-ray scattering method
Outline: (§1)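 1 μL modulator in DMSO was added to 29 μL protein. Samples were held at 4 °C and read on the CHESS G1 beamline, three replicates averaged, with buffer subtraction.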

Rattus norvegicus [2] = organism: Rattus norvegicus; test: Induction of dimerization of rat N-terminal His-tagged GluA2-LBD-N775S mutant expressed in Escherichia coli Origami B (DE3) assessed as dimerization constant by small-angle X-ray scattering method; outline: as §1
Rattus norvegicus [3] = organism: Rattus norvegicus; test: Induction of dimerization of rat N-terminal His-tagged/15N-labeled GluA2-LBD-N775S mutant expressed in Escherichia coli Origami B (DE3) at 90 uM by NMR spectroscopy

EC50 (Glutamate receptor 2; read-out: EC50)	Compound	also measured
3190 nM	Cc1ccc(Oc2ccc3c(c2)S(=O)(=O)NCN3C2CC2)cc1	–
810 nM	O=S1(=O)NCN(C2CC2)c2ccc(F)cc21	K (Rattus norvegicus [1]): 9 ×10⁻⁷ M
2 nM	COc1cccc(Oc2ccc3c(c2)S(=O)(=O)NCN3C2CC2)c1	K (Rattus norvegicus [1]): 5 ×10⁻¹¹ M; K (Rattus norvegicus [2]): 32 mM; Activity (Rattus norvegicus [3]): Active
15600 nM	COc1ccccc1Oc1ccc2c(c1)S(=O)(=O)NCN2C1CC1	–
15600 nM	Cc1ccccc1Oc1ccc2c(c1)S(=O)(=O)NCN2C1CC1	–
390 nM	Cc1cccc(Oc2ccc3c(c2)S(=O)(=O)NCN3C)c1	–
710 nM	O=S1(=O)NCN(C2CC2)c2ccc(Oc3ccccc3)cc21	–
370 nM	COc1cccc(Oc2ccc3c(c2)S(=O)(=O)NCN3C)c1	–
7620 nM	CN1CNS(=O)(=O)c2cc(Oc3ccccc3)ccc21	–
50 nM	Cc1cccc(Oc2ccc3c(c2)S(=O)(=O)NCN3C2CC2)c1	–
> 10000 nM	COc1ccccc1Oc1ccc2c(c1)S(=O)(=O)NCN2C	–
5900 nM	COc1ccc(Oc2ccc3c(c2)S(=O)(=O)NCN3C)cc1	–
450 nM	N#Cc1cccc(Oc2ccc3c(c2)S(=O)(=O)NCN3C2CC2)c1	–
20400 nM	O=S1(=O)NCN(CCF)c2ccc(Cl)cc21	K (Rattus norvegicus [1]): 2 ×10⁻⁶ M
18700 nM	CC1N(C)c2ccc(Cl)cc2S(=O)(=O)N1C (stereo not drawn)	–
–	Cc1ccccc1Oc1ccc2c(c1)S(=O)(=O)NCN2C	EC50 (Glutamate receptor 2; read-out: pEC50 (converted)): > 10000 nM
950 nM	Cc1ccc(Oc2ccc3c(c2)S(=O)(=O)NCN3C)cc1	–
1820 nM	COc1ccc(Oc2ccc3c(c2)S(=O)(=O)NCN3C2CC2)cc1	–
